Laboratory results from publication PMC5543573 (Current Pharmaceutical Design, 2017).
In brackets after ≈: the same amount, converted by molar mass.

How the values were obtained:
[1] = test system: Candida albicans (ATCC 24433); assay: Broth microdilution MIC90; type: cell-based; settings: ATCC24433, read-out: MIC90 Ca
MTT cytotoxicity assay = type: cell-based; settings: human
Outline: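 Human CCD 841 CoN colon epithelial cells were grown in RPMI-1640 with 10% FBS, 1% penicillin/streptomycin, 1% L-glutamine and amphotericin B at 37 °C under 5% CO2. They were seeded at 5x10^3 cells/well, then treated 24 h later with test compound at 1.95–1000 µg/ml for 24 h. MTT solution (5 mg/mL) was added for 3 h at 37 °C, formazan dissolved in DMSO, and absorbance read at 540 nm. IC50 was obtained by regression of proliferation against concentration.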

SMILES | MIC90 [1] | IC50 at 24 h (MTT cytotoxicity assay)
CC(=O)N1CCN(c2ccc(OCC3COC(Cn4ccnc4)(c4ccc(Cl)cc4Cl)O3)cc2)CC1 (centres unmarked) [Ketoconazole] | 7.8 µg/mL (≈ 14.7 µM) | –
O=C(N/N=C/c1ccc([N+](=O)[O-])o1)c1ccc(O)cc1 [Nifuroxazide] | – | 122 µg/mL (≈ 443 µM)
